# Results pooled from the literature.
# Each line is one published result; the experiments were not run side by side.
# IDE: Insulin-degrading enzyme (IDE, Homo sapiens, UniProt P14735)
# CSF1R: Macrophage colony-stimulating factor 1 receptor (CSF1R, Homo sapiens, UniProt P07333)
# STK4: Serine/threonine-protein kinase 4 (STK4, Homo sapiens, UniProt Q13043)
# Tumor necrosis factor receptor superfamily member 9: Tumor necrosis factor receptor superfamily member 9 (Homo sapiens, UniProt Q07011)
Structure (SMILES),target,read-out,mode,technique,notes,quantity,result
Cc1cc2nc3c(=O)[nH]c(=O)nc-3n(C[C@H](O)[C@H](O)[C@H](O)COP(=O)(O)OP(=O)(O)OC[C@H]3O[C@@H](n4cnc5c(N)ncnc54)[C@H](O)[C@@H]3O)c2cc1C,"Heterogeneous nuclear ribonucleoprotein H3 (Homo sapiens, UniProt P31942)",binding,,,lysate,Kd,19 nM
CC(C)C[C@H](NC(=O)[C@H](Cc1ccccc1)NC(=O)[C@H](Cc1ccc(O)cc1)NC(=O)CNC(=O)[C@H](CCCNC(=N)N)NC(=O)[C@H](CO)NC(=O)[C@H](CCC(N)=O)NC(=O)[C@H](CO)NC(=O)[C@H](C)NC(=O)[C@H](Cc1ccccc1)NC(=O)[C@@H]1CCCN1C(=O)[C@H](CO)NC(=O)[C@H](CCC(N)=O)NC(=O)[C@H](Cc1ccccc1)NC(=O)[C@H](CCC(=O)O)NC(=O)[C@H](CCC(=O)O)NC(=O)[C@H](CC(=O)O)NC(=O)[C@@H](NC(=O)[C@H](CCCNC(=N)N)NC(=O)[C@@H](N)Cc1ccccc1)C(C)C)C(=O)N[C@@H](Cc1ccccc1)C(=O)N[C@@H](CCCNC(=N)N)C(=O)N1CCC[C@H]1C(=O)N[C@@H](CCCNC(=N)N)C(=O)N[C@@H](CC(N)=O)C(N)=O,"Neuromedin-U receptor 2 (NMUR2, Homo sapiens, UniProt Q9GZQ4)",inositol phosphate,agonist,TR-FRET,,EC50,0.17 nM
COC(=O)[C@H](Cc1c[nH]cn1)NC(=O)CN(CC(=O)O)Cc1ccc(C)cc1,IDE,enzyme activity,inhibitor,fluorescence,,IC50,1700 nM
CNC(=O)c1cc2c(Oc3ccc(NC(=O)C4(C(=O)Nc5ccc(F)cc5)CC4)cc3)ccnc2cc1OC,CSF1R,enzyme activity,inhibitor,radiometric,,IC50,11 nM
Cc1cnc(-c2ccc(-c3ccc(NC(=O)Nc4c(F)cc(F)cc4F)cc3F)c3c2C(=O)NC3)[nH]1,STK4,binding,,competition with immobilised ligand,,Kd,1.3 nM
c1cncc(-c2cccc(Nc3nccc(NC4CCCCC4)n3)c2)c1,"Tyrosine-protein kinase JAK3, JH1 (JAK3, Homo sapiens, UniProt P52333)",binding,,competition with immobilised ligand,,Kd,1300 nM
Cc1ccc(C)c(OCCCC(C)(C)C(=O)O)c1,"Peroxisome proliferator-activated receptor alpha (PPARA, Homo sapiens, UniProt Q07869)",reporter gene,agonist,luciferase,,EC50,201000 nM
CCCC[C@@H]1NC(=O)[C@H](Cc2ccc(O)cc2)NC(=O)[C@@H]2CCCN2C(=O)[C@H](CC(=O)O)NC(=O)[C@H](C)NC(=O)[C@H](Cc2ccccc2)NC(=O)[C@@H]2CSCCC(=O)N3CN(CN(C3)C(=O)CCSC[C@@H](C(=O)N[C@@H](CNC(=O)Cn3cc(CCC(=O)NCCC(=O)N(C)CC(=O)N(C)CC(=O)N(C)CC(=O)N(C)CC(=O)N(C)CC(=O)N(C)CC(=O)N(C)CC(=O)N(C)CC(=O)N(C)CC(=O)N(C)CC(=O)N[C@H]4CSCCC(=O)N5CN6CN(C5)C(=O)CCSC[C@H](NC(=O)[C@@H](CC(=O)O)NC(=O)[C@H](Cc5cccc7ccccc57)NC(=O)[C@@H]5CCCN5C4=O)C(=O)N[C@@H](CCSC)C(=O)N[C@@H](CCCCNC(=N)N)C(=O)N[C@@H](CC(=O)O)C(=O)N[C@@H](Cc4c[nH]c5ccccc45)C(=O)N[C@@H](CO)C(=O)N[C@@H]([C@@H](C)O)C(=O)N4CCC[C@H]4C(=O)N4C[C@H](O)C[C@H]4C(=O)N[C@@H](Cc4c[nH]c5ccccc45)C(=O)N[C@H](C(N)=O)CSCCC6=O)nn3)C(N)=O)NC1=O)C(=O)CCSC[C@H](NC(C)=O)C(=O)N[C@@H](CC(C)(C)C)C(=O)N1CCC[C@H]1C(=O)N[C@@H](CCC(=O)O)C(=O)N[C@H](C)C(=O)N1CCC[C@H]1C(=O)N[C@@H](Cc1ccc(O)cc1)C(=O)N2,Tumor necrosis factor receptor superfamily member 9,binding,,SPR,,Kd,4.9 nM
COC(=O)[C@H](Cc1c[nH]cn1)NC(=O)CN(CCCc1ccccc1)CC(=O)O,IDE,enzyme activity,inhibitor,fluorescence,,IC50,1000 nM
Cc1cc(Nc2cc3ncccc3c(N[C@@H]3C[C@H]4CC[C@@H](C3)N4CCC#N)n2)n[nH]1,CSF1R,binding,,competition with immobilised ligand,,Kd,1100 nM
COC(=O)[C@H](Cc1c[nH]cn1)NC(=O)CN(CCCCc1ccccc1)CC(=O)O,IDE,enzyme activity,inhibitor,fluorescence,,IC50,600 nM
CN1CCN(c2ccc(Nc3ncc4cc(C#N)c(=O)n(C5CCCC5)c4n3)cc2)CC1,STK4,enzyme activity,inhibitor,,,IC50,7070 nM
COC(=O)[C@H](Cc1c[nH]cn1)NC(=O)CN(CC(=O)O)Cc1ccc(F)cc1,IDE,enzyme activity,inhibitor,fluorescence,,IC50,2500 nM
CCCC[C@@H]1NC(=O)[C@H](Cc2ccc(O)cc2)NC(=O)[C@@H]2CCCN2C(=O)[C@H](CC(=O)O)NC(=O)[C@H](C)NC(=O)[C@H](Cc2ccccc2)NC(=O)[C@@H]2CSCCC(=O)N3CN(CN(C3)C(=O)CCSC[C@@H](C(=O)N[C@@H](C)C(N)=O)NC1=O)C(=O)CCSC[C@H](NC(C)=O)C(=O)N[C@@H](CC(C)(C)C)C(=O)N1CCC[C@H]1C(=O)N[C@@H](CCC(=O)O)C(=O)N[C@H](CCCCNC(=O)CCc1cn(CCOCCOCCOCCOCCOCCC(=O)N[C@H]3CSCCC(=O)N4CN5CN(C4)C(=O)CCSC[C@H](NC(=O)[C@@H](CC(=O)O)NC(=O)[C@H](Cc4cccc6ccccc46)NC(=O)[C@@H]4CCCN4C3=O)C(=O)N[C@@H](CCSC)C(=O)N[C@@H](CCCCNC(=N)N)C(=O)N[C@@H](CC(=O)O)C(=O)N[C@@H](Cc3c[nH]c4ccccc34)C(=O)N[C@@H](CO)C(=O)N[C@@H]([C@@H](C)O)C(=O)N3CCC[C@H]3C(=O)N3C[C@H](O)C[C@H]3C(=O)N[C@@H](Cc3c[nH]c4ccccc34)C(=O)N[C@H](C(N)=O)CSCCC5=O)nn1)C(=O)N1CCC[C@H]1C(=O)N[C@@H](Cc1ccc(O)cc1)C(=O)N2,Tumor necrosis factor receptor superfamily member 9,binding,,SPR,,Kd,3.4 nM
CCCCCCN(CC(=O)O)CC(=O)N[C@@H](Cc1c[nH]cn1)C(=O)OC,IDE,enzyme activity,inhibitor,fluorescence,,IC50,400 nM
CCCC[C@@H]1NC(=O)[C@H](Cc2ccc(O)cc2)NC(=O)[C@@H]2CCCN2C(=O)[C@H](CC(=O)O)NC(=O)[C@H](C)NC(=O)[C@H](Cc2ccccc2)NC(=O)[C@@H]2CSCCC(=O)N3CN(CN(C3)C(=O)CCSC[C@@H](C(=O)N[C@@H](C)C(N)=O)NC1=O)C(=O)CCSC[C@H](NC(C)=O)C(=O)N[C@@H](CC(C)(C)C)C(=O)N1CCC[C@H]1C(=O)N[C@@H](CCCCNC(=O)CCc1cn(CC(=O)N[C@H]3CSCCC(=O)N4CN5CN(C4)C(=O)CCSC[C@H](NC(=O)[C@@H](CC(=O)O)NC(=O)[C@H](Cc4cccc6ccccc46)NC(=O)[C@@H]4CCCN4C3=O)C(=O)N[C@@H](CCSC)C(=O)N[C@@H](CCCCNC(=N)N)C(=O)N[C@@H](CC(=O)O)C(=O)N[C@@H](Cc3c[nH]c4ccccc34)C(=O)N[C@@H](CO)C(=O)N[C@@H]([C@@H](C)O)C(=O)N3CCC[C@H]3C(=O)N3C[C@H](O)C[C@H]3C(=O)N[C@@H](Cc3c[nH]c4ccccc34)C(=O)N[C@H](C(N)=O)CSCCC5=O)nn1)C(=O)N[C@H](C)C(=O)N1CCC[C@H]1C(=O)N[C@@H](Cc1ccc(O)cc1)C(=O)N2,Tumor necrosis factor receptor superfamily member 9,binding,,SPR,,Kd,12 nM
